# Measurements gathered from unrelated publications.
# Compare with care: the assays were run in different laboratories. pIC50: −log10 of the molar value.
# PTPN22: Tyrosine-protein phosphatase non-receptor type 22 (PTPN22, Homo sapiens, UniProt Q9Y2R2)
# Nuclear receptor ROR-gamma: Nuclear receptor ROR-gamma (Mus musculus, UniProt P51450)
# CHEK1: Serine/threonine-protein kinase Chk1 (CHEK1, Homo sapiens, UniProt O14757)
# SLC6A3: Sodium-dependent dopamine transporter (SLC6A3, Homo sapiens, UniProt Q01959)
# PRMT1: Protein arginine N-methyltransferase 1 (PRMT1, Homo sapiens, UniProt Q99873)
# DDR2: Discoidin domain-containing receptor 2 (DDR2, Homo sapiens, UniProt Q16832)
# HDAC5: Histone deacetylase 5 (HDAC5, Homo sapiens, UniProt Q9UQL6)
# PDE10A: cAMP and cAMP-inhibited cGMP 3',5'-cyclic phosphodiesterase 10A (PDE10A, Homo sapiens, UniProt Q9Y233)
SMILES,target,assay,conditions,pIC50
S=C(SSC(=S)N1CCOCC1)N1CCOCC1,PTPN22,"enzyme activity, inhibitor, fluorescence",pH 6.5,4.64
COc1cc(O)c(C(CC(=O)N2CCCC2)c2ccc3c(c2)OCO3)c(OC)c1 (stereo not drawn),Nuclear receptor ROR-gamma,reporter gene,,< 4.30
O=c1cc(-c2ccc(-c3[nH]nc4c3Cc3cc(O)ccc3-4)cc2)cc[nH]1,CHEK1,"enzyme activity, inhibitor",,5.90
Fc1ccc(C(c2ccc(F)cc2)c2nnnn2CCCCN2CCN(Cc3ccccc3)CC2)cc1,SLC6A3,"transporter uptake, inhibitor",,6.84
CCn1ncc2c1-c1cnc(N)c(c1)O[C@H](C)c1cc(F)ccc1-c1nn(C)nc1C2,"Leukocyte tyrosine kinase receptor (LTK, Homo sapiens, UniProt P29376)","enzyme activity, inhibitor, radiometric",,8.24
COC(=O)Cc1ccc2c(c1)NC(=O)c1ccc(-c3cn(C)cn3)cc1N2,CHEK1,"enzyme activity, inhibitor",,5.11
Nc1ncnc2c1ncn2[C@@H]1O[C@H](CN(CC[C@H](N)C(=O)O)Cc2ccc3ccccc3c2)[C@@H](O)[C@H]1O,PRMT1,"enzyme activity, inhibitor",,< 4.30
CC(C)n1nnc(-c2cc(O)cc(Nc3ncnn4ccc(CN5CCC(N)CC5)c34)c2)n1,"AP2-associated protein kinase 1 (AAK1, Homo sapiens, UniProt Q2M2I8)","enzyme activity, inhibitor",,9.70
Clc1ccc(C(c2ccccc2)c2nnnn2CCCN2CCC(Cc3ccccc3)CC2)cc1 (stereo not drawn),SLC6A3,"transporter uptake, inhibitor",,6.65
CCOc1ccc2c(-c3cc(C)nc(Nc4cc(OC)cc(C(F)(F)F)c4)n3)cnn2n1,"Dual specificity protein kinase CLK4 (CLK4, Homo sapiens, UniProt Q9HAZ1)","enzyme activity, inhibitor",,< 5.00
COCCNC(=O)Nc1ccc2nc(-c3cccs3)c(-c3cccs3)nc2c1,"Acetyl-coenzyme A synthetase, cytoplasmic (ACSS2, Homo sapiens, UniProt Q9NR19)","enzyme activity, inhibitor, absorbance",,~6.22
Cc1cnc(-c2ccc(-c3ccc(NC(=O)Nc4c(F)cc(F)cc4F)cc3F)c3c2C(=O)NC3)[nH]1,DDR2,"enzyme activity, inhibitor",,9.00
COc1ccc(S(=O)(=O)ON=C2C=C(C)C(=O)C(C)=C2)cc1,"Histone acetyltransferase KAT2A (KAT2A, Homo sapiens, UniProt Q92830)","enzyme activity, inhibitor, radiometric",,4.47
COc1cc(-c2ccc3c(c2)N(C)c2ccccc2NC3=O)ccc1[N+](=O)[O-],CHEK1,"enzyme activity, inhibitor",,5.79
O=C(O)C1=CCCN(CCON=C(c2ccccc2)c2ccccc2)C1,"Sodium- and chloride-dependent GABA transporter 1 (Slc6a1, Rattus norvegicus, UniProt P23978)","ligand displacement, radioligand",,6.68
Nc1ccc(-c2ccncc2)cc1NC(=O)N1CCCC1,HDAC5,"enzyme activity, inhibitor",,< 4.48
N=C(N)c1ccc(-c2ccc(-c3ccc(C(=N)N)nc3)o2)cc1,PRMT1,"enzyme activity, inhibitor",,5.02
COc1cc(O)c(C(CC(=O)Nc2ccc(C)cc2)c2ccc3c(c2)OCO3)c(OC)c1 (stereo not drawn),Nuclear receptor ROR-gamma,reporter gene,,< 4.30
Cc1ccc(C(=O)Nc2ccc(Oc3cc4cnn(C)c4cc3-c3cn[nH]c3)c(F)c2)c(=O)n1-c1ccc(F)cc1,DDR2,"enzyme activity, inhibitor, radiometric",,7.39
CC/C=C\C/C=C\C/C=C\C/C=C\C/C=C\CCCC(=O)O,"DNA topoisomerase 1 (TOP1, Homo sapiens, UniProt P11387)","enzyme activity, inhibitor",,4.70
N=C(NCCCSC[C@H]1O[C@@H](n2cnc3c(NCCCc4ccccc4)ncnc32)[C@H](O)[C@@H]1O)Nc1ccccc1,PRMT1,"enzyme activity, inhibitor, fluorescence",,6.45
c1ccc(CCC2CCN(CCCCn3nnnc3C(c3ccccc3)c3ccccc3)CC2)cc1,SLC6A3,"transporter uptake, inhibitor",,6.42
COc1ccc(-c2ccccc2)cc1NS(=O)(=O)c1cc(Cl)cc(Cl)c1O,"ATP-citrate synthase (ACLY, Homo sapiens, UniProt P53396)","enzyme activity, inhibitor",,6.34
N=C(NCCCSC[C@H]1O[C@@H](n2cnc3c(NCCCc4ccccc4)ncnc32)[C@H](O)[C@@H]1O)NC1CCC1,PRMT1,"enzyme activity, inhibitor, fluorescence",,6.60
O=C1NC(=O)C(Cc2ccc3cc(OCc4ccccc4F)ccc3c2)S1 (stereo not drawn),"Pantothenate kinase 3 (PANK3, Homo sapiens, UniProt Q9H999)","enzyme activity, inhibitor, radiometric",,5.30
C/C(=N\O)c1ccc(-c2cccc(O)c2)c(Cl)c1O,"Solute carrier family 2, facilitated glucose transporter member 1 (SLC2A1, Homo sapiens, UniProt P11166)","transporter uptake, inhibitor, radiometric",,4.80
Fc1ccc(C(c2ccc(F)cc2)c2nnnn2CCCCN2CCC(Cc3ccccc3)CC2)cc1,SLC6A3,"transporter uptake, inhibitor",,7.24
COc1cc(C[C@H]2C(=O)OC[C@@H]2Cc2ccc(OC)c(OC)c2)ccc1O,PDE10A,"enzyme activity, inhibitor",,< 5.30
COc1cc(-c2ccc3c(c2)Nc2ncccc2NC3=O)ccc1[N+](=O)[O-],CHEK1,"enzyme activity, inhibitor",,< 5.00
Fc1ccc(C(c2ccc(F)cc2)c2nnnn2CCCCN2CCC(Cc3ccc(Cl)c(Cl)c3)CC2)cc1,SLC6A3,"transporter uptake, inhibitor",,6.22
Cc1cccc(-c2ccnc3c(C(=O)O)cnn23)c1,"Toll-like receptor 8 (TLR8, Homo sapiens, UniProt Q9NR97)",reporter gene,,< 4.70
O=S(=O)(O)OC[C@H]1O[C@@](COS(=O)(=O)O)(O[C@H]2O[C@H](COS(=O)(=O)O)[C@@H](OS(=O)(=O)O)[C@H](OS(=O)(=O)O)[C@H]2OS(=O)(=O)O)[C@@H](OS(=O)(=O)O)[C@@H]1OS(=O)(=O)O,"Coagulation factor XI (F11, Homo sapiens, UniProt P03951)","enzyme activity, inhibitor, absorbance",pH 7.4,< 2.40
Cc1ccc(NC(=O)c2ccc(C)c(C(F)(F)F)c2)cc1C#Cc1nn(C2CCC(O)CC2)c2ncnc(N)c12 (stereo not drawn),"Fibroblast growth factor receptor 2 (FGFR2, Homo sapiens, UniProt P21802)","enzyme activity, inhibitor, radiometric",,7.40
COC(=O)Cc1ccc2c(c1)NC(=O)c1cc(C)c(-c3cccc(NC(C)=O)c3)cc1N2,CHEK1,"enzyme activity, inhibitor",,< 5.00
Clc1ccc(C(c2ccccc2)c2nnnn2CCCCN2CCC(Cc3ccc(Cl)c(Cl)c3)CC2)cc1 (stereo not drawn),SLC6A3,"transporter uptake, inhibitor",,6.26
COC(=O)C1CCCN1C(=O)c1ccc2c(c1)NC(=O)c1ccc(-c3ccc(O)c(OC)c3)cc1N2 (stereo not drawn),CHEK1,"enzyme activity, inhibitor",,6.89
COc1ccc(-c2nsc(NC(=O)[C@@H]3C[C@H]3C)c2C)cc1,"Metabotropic glutamate receptor 5 (GRM5, Homo sapiens, UniProt P41594)","calcium signal, antagonist",,6.93
N=C(NCCCO)NCCCSC[C@H]1O[C@@H](n2cnc3c(NCCCc4ccccc4)ncnc32)[C@H](O)[C@@H]1O,PRMT1,"enzyme activity, inhibitor, fluorescence",,5.31
COc1cccc(CN(C(=O)CC(C)(C)C)[C@H]2C[C@@H](C(=O)N3CCNCC3)N(Cc3ccc4c(c3)OCO4)C2)c1,"Protein smoothened (SMO, Homo sapiens, UniProt Q99835)","reporter gene, inhibitor, luciferase",,5.82
O=C1CSC(=S)N1NC(=S)SSC(=S)NN1C(=O)CSC1=S,PTPN22,"enzyme activity, inhibitor, fluorescence",pH 6.5,5.52
CSc1ccc(/C=C2/C(C)=C(CC(=O)O)c3cc(F)ccc32)cc1,PDE10A,"enzyme activity, inhibitor",,< 4.00
OCc1ccc(-c2ccc(-c3[nH]nc4c3Cc3cc(O)ccc3-4)cc2)cc1,CHEK1,"enzyme activity, inhibitor",,< 5.00
Clc1ccc(CC2CCN(CCCCn3nnnc3C(c3ccccc3)c3ccccc3)CC2)cc1Cl,SLC6A3,"transporter uptake, inhibitor",,6.31
CC(C)(C)OC(=O)NCCCCOc1ccc(Cl)cc1NC(=O)Nc1cnc(C#N)cn1,CHEK1,"enzyme activity, inhibitor",,5.08
CCCC[C@H](NC(=O)[C@H](C)c1c(C)[nH]c2ccc(O)cc12)c1ncc(-c2cc3ccccc3nc2OC)[nH]1,HDAC5,"enzyme activity, inhibitor",,< 4.35
